# High-throughput results as filed in PubChem.
# M18AAP inhibitor = blocks P. falciparum M18 aspartyl aminopeptidase. inhibition, % at 7.35 µM. 290,000 tested, 1.2% active. recombinant PfM18AAP, H-Glu-NHMec fluorogenic cleavage;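 active = inhibition above the campaign mean inhibition over all tested compounds plus 3 SD, cut at about 28% in these data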
# RBBP9 inh = blocks human serine hydrolase RBBP9; O75884; recombinant RBBP9, FP-Rh probe fluorescence polarization; inhibition, % at 7.94 µM; 220,000 tested, 0.2% active; AID 1515;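 active = inhibition above the campaign mean of all tested compounds plus 3 SD, cut at about 14% in these data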
# Target sequence (O75884 whole entry, looked up): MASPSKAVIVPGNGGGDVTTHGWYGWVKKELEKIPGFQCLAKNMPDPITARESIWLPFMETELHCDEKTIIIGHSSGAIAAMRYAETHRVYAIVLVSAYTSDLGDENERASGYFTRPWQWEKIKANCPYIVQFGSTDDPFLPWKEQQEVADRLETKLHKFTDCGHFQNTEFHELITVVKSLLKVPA
#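 Test system: recombinant human RBBP9. Quantity: 2.5 µM RBBP9 dispensing solution, before mixing. Detection: FP readout at 525/598 nm. Reagent: Serine-hydrolase probe FP-Rh, 375 nM pre-mixing. Measure: % inhibition. Control set: DMSO-treated enzyme wells and wells lacking RBBP9. Buffer or medium: Tris-NaCl-Pluronic buffer, pH 8.0. Times: preincubation 30 min plus labeling 45 min at 25 °C.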
# RanGTP-Imp inh = disruptors of Ran-importin-beta complex formation – biochemical, FRET, CFP-Ran, YFP-importin-beta, homogeneous, primary screen. cell-free CFP-Ran/YFP-importin-beta FRET ratio. inhibition, % (no concentration beside the values). 300,000 tested, 1.1% active;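 active = more than half of the replicate wells show a fall in the fluorescence ratio signal beyond about 16%, limit read from the data, passing the limit was not always enough; inconclusive = exactly half of the replicate wells pass the set limit; inactive = fewer than half of replicates pass the limit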
# Hck Nef HTS = inhibitors of human Hck kinase activated by Nef. Recombinant Hck-YEEI plus Nef, Z-Lyte FRET kinase assay. inhibition, % at 20 µM. 220,000 tested, 0.68% active. AID 463187;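 active = Hck-Nef kinase inhibition above about 50%, limit read from the data; inactive = inhibition below that limit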
# Runt-SMMHC FRET = inhibitors of human RUNX1 Runt domain binding to CBFb-SMMHC; Cerulean-Runt/Venus-CBFb-SMMHC FRET ratio 530/480, 1 h; Q01196+Q13951; inhibition, % at 20 µM; 220,000 tested, 0.74% active;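 active = mean inhibition across duplicate retests at 20 µM reaching about 50%, limit read from the data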;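 also: inhibitors lower the FRET ratio by blocking Runt binding to CBFb-SMMHC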
# Runt-CBFb FRET = Runt domain-CBFb interaction inhibition; Q01196+Q13951; Cerulean-Runt/Venus-CBFb FRET ratio 530/480, 1 h; inhibition, % at 20 µM; 220,000 tested, 0.46% active; AID 1496;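 active = inhibition over about 50% at 20 µM in the single-dose screen, limit read from the data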
#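 Doses: 20 µM compound in 1% DMSO | Material: Cerulean-labeled Runt domain protein | Amount: Each fluorescent fusion protein 100 nM | Schedule: Two 1 h room-temperature incubations shielded from light | Measured by: FRET fluorescence | Evaluation: Loss of energy transfer signal | Controls: Unlabeled CBFb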
# Hck Nef conf = Hck-Nef kinase inhibition, confirmation. 1,300 tested, 28% active. calls only at 10 µM. Recombinant Hck-YEEI:Nef, Z-Lyte FRET kinase assay. shares compounds with Hck Nef HTS;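 active = average inhibition of at least 50%, with Z-scores no higher than 3 in both the phospho-tyrosine peptide and fluorescence counterscreens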
# Hits are given with their value; - = inactive; ? = inconclusive; . = no result given; + = active, no number. The list is not random: actives were taken first. Their share in the collection is about 2.9%.
SMILES,M18AAP inhibitor,RBBP9 inh,RanGTP-Imp inh,Hck Nef HTS,Runt-SMMHC FRET,Runt-CBFb FRET,Hck Nef conf
Cc1ccc(-c2nn(-c3ccccc3)cc2/C=C2\SC(=S)N(CC(=O)O)C2=O)cc1,-,-,-,58,-,-,-
C#Cc1cccc(NC(=O)c2ccc(Cl)cc2Cl)c1,-,-,-,-,-,-,.
c1ccc(CCNc2ccnc3cc4ccccc4cc23)cc1,-,-,152,156,93,-,.
CCN(CC)c1ccc(/C=N/N2CCN(Cc3ccccc3)CC2)cc1,-,-,-,57,-,-,-
COc1ccc(NC(=O)CN2C(=O)/C(=C3\SC(=S)N(C4CCS(=O)(=O)C4)C3=O)c3ccccc32)cc1 (stereo unspecified),-,-,-,99,-,-,+
CCOC(=O)C1=C(C)NC2=C(C(=O)CC(C)(C)C2)C1c1cccc(C)n1 (stereo unspecified),-,-,?,-,88,-,.
CCOCCCn1c(=N)c(S(=O)(=O)c2ccc(C)cc2)cc2c(=O)n3cc(C)ccc3nc21,-,.,158,.,.,.,.
Cc1cccc(N2CCN(C(=S)c3ccccc3)CC2)c1,-,-,.,-,-,-,.
CC(C)(C)CC(C)(C)c1ccc(OCC(=O)N/N=C/c2ccc(S(=O)(=O)O)o2)cc1,-,-,-,57,-,-,+
CC(C)CNC(=O)c1c(N)n(/N=C/c2ccccn2)c2nc3ccccc3nc12,-,-,-,51,-,-,-
CCOC(=O)c1nnn2c1nc(Nc1cccc(C(F)(F)F)c1)c1ccccc12,-,-,-,66,-,-,-
Cc1ccc2c(c1)c1c(c(=O)n(-c3ccccc3C)c(=O)n1CC(=O)NCC1CCCO1)n2C (stereo unspecified),-,.,-,.,.,.,.
Clc1ccc(CN2CCCCCC2)cc1,-,.,-,.,.,.,.
CCOC(=O)c1c(C)[nH]c(C)c1S(=O)(=O)NCc1ccccc1OCC,-,.,-,.,.,.,.
CC1=C(C#N)C(=O)NC(=O)/C1=C\c1ccc(-c2cc(C)c(C)cc2[N+](=O)[O-])o1,-,-,-,91,-,-,+
COc1cc(/C=C2\SC(=N)N(c3ccc(F)cc3)C2=O)ccc1O,-,-,-,77,-,-,-
CCCCCCc1cc2cc(S(=O)(=O)c3ccc(F)cc3)c(=O)oc2cc1O,-,-,167,120,63,-,.
CCOc1ccc(S(=O)(=O)Nc2ccc(S(=O)(=O)N3CCCC3)cc2)cc1,-,-,-,-,-,-,.
N#Cc1cc2c(=O)n3ccccc3nc2n(-c2ccc(Cl)cc2)c1=O,-,-,.,173,90,-,.
COc1ccc(/C(C)=N/NC(=O)Cc2ccc(Cl)cc2)cc1,-,.,-,.,.,.,.
CC1CCC(NC(=O)c2cc3c(s2)CCCC3)CC1 (stereo unspecified),.,.,-,.,.,.,.
CCOC(=O)NC1(Nc2ccc(Cl)cn2)Oc2ccccc2O1,56.7,-,.,-,-,-,.
Cc1ccc(-c2nc3ccccc3s2)cc1NC(=O)c1cc(-n2cnnc2)ccc1Cl,-,-,-,91,-,.,-
O=C(NCc1ccco1)c1cnn2c(C(F)F)cc(-c3ccccc3)nc12,-,-,32,-,-,-,.
O=C(Nc1nc2c(Br)cccc2s1)C1CC1,-,.,-,.,.,.,.
SMILES,M18AAP inhibitor,RBBP9 inh,RanGTP-Imp inh,Hck Nef HTS,Runt-SMMHC FRET,Runt-CBFb FRET,Hck Nef conf
O=C(N=Nc1c(O)[nH]c2ccccc12)c1ccc(CN2CCOCC2)cc1,-,-,-,94,-,-,+
COc1nc(-c2ccccc2)cc(-c2ccc(OC)c(OC)c2)n1,-,-,-,-,-,-,.
CCCn1nc(NC(=O)c2cccs2)c2cc3cc(OC)ccc3nc21,-,-,106,-,63,63,.
O=C(C[n+]1ccn(-c2ccccc2)c1)c1ccc([N+](=O)[O-])cc1,-,.,-,.,.,.,.
CCC(CO)[n+]1c(C)cc(/C=C2\Sc3ccccc3N2Cc2ccccc2)cc1C (stereo unspecified),-,-,.,-,63.8,-,.
CCOC(=O)N1CCc2c(sc3nc4n(c(=O)c23)N=C(c2ccc(OC)cc2)CS4)C1,-,-,-,77,-,-,+
CS(=O)(=O)N(CC(=O)Nc1cccnc1)c1ccc2c(c1)OCCO2,-,-,-,-,-,-,.
CC(C)Nc1ccc(Nc2ccnc3cc4ccccc4cc23)cc1,-,-,-,69,-,-,+
COc1ccc(Nc2ccnc(Nc3ccc(OC)cc3)n2)cc1,-,-,-,88,-,-,+
Cc1cc(C(=O)NN=C2CCCC2)c2ccccc2n1,.,.,-,.,.,.,.
CC1(C)CC(=O)C2=C(C1)N(c1ccccc1)C(N)=C(C#N)C2c1ccccc1 (stereo unspecified),-,-,-,-,-,-,.
COc1ccc(N2CCN(c3nc4c(C)cccn4c(=O)c3/C=C(\C#N)C(N)=O)CC2)cc1,-,.,?,.,.,.,.
Oc1c(Br)cc(Br)cc1CNc1cccc2cccnc12,33,.,-,.,.,.,.
Cc1ccc(NC(=O)CCCc2ccccc2)nc1,-,-,-,-,-,-,.
COC(=O)c1ccccc1NC(=O)N1CCN(Cc2ccco2)CC1,-,-,-,64,-,-,-
CCC(=O)OC1(C)C(=O)C2=COC(c3ccc(OC)cc3)=CC2=C(Br)C1=O (stereo unspecified),.,.,-,81,-,-,-
Cc1ccccc1NC(=O)CN1C(=O)S/C(=C\c2ccc(-c3cccc(C(=O)O)c3C)o2)C1=O,-,-,-,-,-,-,.
Nc1nnnn1/N=C/c1ccc(F)cc1,-,.,-,.,.,.,.
COCC(=O)N1CCCN(c2nc3c(C)cccc3cc2C#N)CC1,-,-,57,-,-,-,.
Cn1c(=O)c2cc(S(=O)(=O)NCCC(=O)NCc3ccccc3Cl)ccc2n(C)c1=O,-,-,-,-,-,138,.
O=C(N=C1SC2CS(=O)(=O)CC2N1c1cccc(Cl)c1Cl)C1CC1 (stereo unspecified),-,.,-,.,.,.,.
COc1cccc(CNC(=O)c2cccc(S(=O)(=O)N3CCN(C)CC3)c2)c1,-,.,-,.,.,.,.
Oc1ccc(Br)cc1CNc1cnc2ccccc2c1,-,.,-,.,.,.,.
COC(=O)c1noc(C)c1-c1ccnn1C(=O)c1ccc(C)cc1,-,-,11.7,-,-,-,.
Cc1ccc(CNC(=O)Nc2ccc(F)cc2F)n1C,30.3,.,-,.,.,.,.
Oc1cccc(/C=N/Nc2cccc3cccnc23)c1,-,-,-,-,-,-,.
O=[N+]([O-])c1ccc2nc(Cl)nc(-c3ccccc3)c2c1,-,.,-,.,.,.,.
